Reference: ChEMBL document CHEMBL1155882, “Selective nucleoside triphosphate diphosphohydrolase-2 (NTPDase2) inhibitors: nucleotide mimetics derived from uridine-5'-carboxamide” (J Med Chem, 2008)

Columns and labels:
P2Y purinoceptor 2 [1] = biological target: T1, P2Y purinoceptor 2 (Homo sapiens, UniProt P41231); test: Antagonist activity at human P2Y2 receptor expressed in human 1321N1 cells assessed as inhibition of UTP-induced intracellular calcium mobilization at 100 uM by FLUOstar plate reader; type: functional, cell-based
T1 sequence (P41231 whole entry): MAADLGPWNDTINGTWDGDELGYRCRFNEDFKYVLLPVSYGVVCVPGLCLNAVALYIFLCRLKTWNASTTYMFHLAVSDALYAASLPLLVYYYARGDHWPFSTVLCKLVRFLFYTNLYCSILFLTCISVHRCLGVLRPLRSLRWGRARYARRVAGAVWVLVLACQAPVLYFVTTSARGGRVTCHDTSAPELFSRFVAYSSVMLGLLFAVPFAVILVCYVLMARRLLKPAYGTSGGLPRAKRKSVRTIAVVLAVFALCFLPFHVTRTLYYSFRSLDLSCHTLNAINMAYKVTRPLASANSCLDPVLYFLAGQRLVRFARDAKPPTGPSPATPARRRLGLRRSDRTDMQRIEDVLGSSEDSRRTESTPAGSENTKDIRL
In short: (§1)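 Human 1321N1 astrocytoma cells express human P2Y2 or P2Y4, or rat P2Y6. Cells are loaded with Fura-2 AM and preincubated with compound at 100 μM. Inhibition of agonist-induced intracellular calcium release is read as Fura-2 fluorescence. The agonist is UTP for P2Y2 and P2Y4, and UDP for P2Y6.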

P2Y purinoceptor 2 [2] = biological target: T1, P2Y purinoceptor 2; test: Antagonist activity at human P2Y2 receptor expressed in human 1321N1 cells assessed as inhibition of UTP and ATP-induced receptor activation at 100 uM relative to UTP; type: functional, cell-based; set-up: scale not given: the % may be the effect or the level left; in short: as §1
[3] = biological target: P2Y purinoceptor 6 (Rattus norvegicus) (UniProt Q63371); test: Antagonist activity at rat P2Y6 receptor expressed in human 1321N1 cells assessed as inhibition of UDP-induced receptor activation at 100 uM relative to UDP; type: functional, cell-based; set-up: scale not given: the % may be the effect or the level left; in short: as §1
Chain of P2Y purinoceptor 6 (Rattus norvegicus) (Q63371 whole entry): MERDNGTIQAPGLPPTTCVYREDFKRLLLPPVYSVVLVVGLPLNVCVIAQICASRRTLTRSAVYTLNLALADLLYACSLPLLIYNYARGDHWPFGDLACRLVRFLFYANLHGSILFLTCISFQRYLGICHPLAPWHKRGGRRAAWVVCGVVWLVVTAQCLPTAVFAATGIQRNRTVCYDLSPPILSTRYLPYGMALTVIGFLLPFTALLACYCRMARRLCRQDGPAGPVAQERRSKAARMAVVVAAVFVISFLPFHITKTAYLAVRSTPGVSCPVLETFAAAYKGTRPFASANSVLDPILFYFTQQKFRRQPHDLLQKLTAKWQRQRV

P2Y purinoceptor 4 [4] = biological target: T2, P2Y purinoceptor 4 (Homo sapiens, UniProt P51582); test: Antagonist activity at human P2Y4 receptor expressed in human 1321N1 cells assessed as inhibition of UTP-induced receptor activation at 100 uM relative to UTP; type: functional, cell-based; set-up: scale not given: the % may be the effect or the level left; in short: as §1
T2 sequence (P51582 whole entry): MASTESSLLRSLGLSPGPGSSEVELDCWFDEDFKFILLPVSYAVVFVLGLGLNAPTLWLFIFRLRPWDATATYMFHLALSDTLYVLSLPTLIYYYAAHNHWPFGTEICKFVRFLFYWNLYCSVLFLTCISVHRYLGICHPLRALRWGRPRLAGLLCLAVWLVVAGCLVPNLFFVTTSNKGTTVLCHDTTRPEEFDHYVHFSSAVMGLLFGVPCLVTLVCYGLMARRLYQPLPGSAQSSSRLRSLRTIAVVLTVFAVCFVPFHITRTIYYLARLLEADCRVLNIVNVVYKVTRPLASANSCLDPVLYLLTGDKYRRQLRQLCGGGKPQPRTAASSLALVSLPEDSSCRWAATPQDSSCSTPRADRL

[5] = biological target: T3, Ectonucleoside triphosphate diphosphohydrolase 1 (Homo sapiens) (UniProt P49961); test: Inhibition of human NTPDase 1 expressed in COS7 cells at 1mM; type: cell-based; details: COS-7
T3 sequence (whole entry): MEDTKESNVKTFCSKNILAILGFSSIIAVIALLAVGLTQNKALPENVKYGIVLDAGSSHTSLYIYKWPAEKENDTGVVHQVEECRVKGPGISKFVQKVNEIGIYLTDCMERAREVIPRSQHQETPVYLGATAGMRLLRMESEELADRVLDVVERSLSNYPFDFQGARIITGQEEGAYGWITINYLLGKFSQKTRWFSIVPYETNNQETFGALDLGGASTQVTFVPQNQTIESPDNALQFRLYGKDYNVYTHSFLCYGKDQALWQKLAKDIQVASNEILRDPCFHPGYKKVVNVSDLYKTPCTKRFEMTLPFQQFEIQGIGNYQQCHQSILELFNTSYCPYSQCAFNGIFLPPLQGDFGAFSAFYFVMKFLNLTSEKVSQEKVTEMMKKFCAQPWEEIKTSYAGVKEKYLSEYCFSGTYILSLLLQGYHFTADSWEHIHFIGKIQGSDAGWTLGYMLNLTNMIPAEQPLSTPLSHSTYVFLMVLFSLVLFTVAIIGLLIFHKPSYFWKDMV
In short: (§2)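 Transiently transfected COS-7 cell protein extract expressing human enzyme. 1 mM test compound with 400 μM ATP in HEPES 10 mM pH 7.4 buffer (NaCl, KCl, 1 mM MgCl2, 2 mM CaCl2), 37 °C for 10 min. Stopped at 99 °C for 5 min. Products measured by capillary electrophoresis, UV 210 nm, with UMP internal standard. Triplicates in two experiments; empty-pcDNA3 membrane control.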

[6] = biological target: T4, Ectonucleoside triphosphate diphosphohydrolase 2 (Homo sapiens) (UniProt Q9Y5L3); test: Inhibition of human NTPDase 2 expressed in HEK293 cells at 1mM; type: cell-based
T4 sequence (whole entry): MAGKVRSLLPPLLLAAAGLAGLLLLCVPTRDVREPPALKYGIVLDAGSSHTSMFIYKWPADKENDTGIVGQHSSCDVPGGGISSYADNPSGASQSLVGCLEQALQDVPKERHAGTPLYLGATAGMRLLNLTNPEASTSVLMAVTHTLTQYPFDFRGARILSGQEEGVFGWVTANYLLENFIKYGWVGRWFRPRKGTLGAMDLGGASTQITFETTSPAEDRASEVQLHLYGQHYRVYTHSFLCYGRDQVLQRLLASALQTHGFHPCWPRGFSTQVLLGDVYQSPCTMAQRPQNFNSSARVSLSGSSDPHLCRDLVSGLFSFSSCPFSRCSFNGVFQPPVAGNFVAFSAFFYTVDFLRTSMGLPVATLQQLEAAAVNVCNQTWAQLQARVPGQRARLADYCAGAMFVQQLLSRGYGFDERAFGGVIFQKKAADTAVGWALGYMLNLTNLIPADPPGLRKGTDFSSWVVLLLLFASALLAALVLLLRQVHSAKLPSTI
In short: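 Membranes from HEK 293 cells stably expressing human NTPDase2 (geneticin selection), prepared by differential and sucrose-gradient centrifugation. 1 mM test compound with 400 μM ATP in 10 mM HEPES pH 7.4 saline (1 mM MgCl2, 2 mM CaCl2), 37 °C for 10 min. Heat-stopped at 99 °C. Nucleotides separated by capillary electrophoresis, UV 210 nm, UMP internal standard. Triplicates, two experiments.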

[7] = biological target: T5, Ectonucleoside triphosphate diphosphohydrolase 3 (Homo sapiens) (UniProt O75355); test: Inhibition of human NTPDase 3 expressed in COS7 cells at 1mM; type: cell-based; details: COS-7
T5 sequence (whole entry): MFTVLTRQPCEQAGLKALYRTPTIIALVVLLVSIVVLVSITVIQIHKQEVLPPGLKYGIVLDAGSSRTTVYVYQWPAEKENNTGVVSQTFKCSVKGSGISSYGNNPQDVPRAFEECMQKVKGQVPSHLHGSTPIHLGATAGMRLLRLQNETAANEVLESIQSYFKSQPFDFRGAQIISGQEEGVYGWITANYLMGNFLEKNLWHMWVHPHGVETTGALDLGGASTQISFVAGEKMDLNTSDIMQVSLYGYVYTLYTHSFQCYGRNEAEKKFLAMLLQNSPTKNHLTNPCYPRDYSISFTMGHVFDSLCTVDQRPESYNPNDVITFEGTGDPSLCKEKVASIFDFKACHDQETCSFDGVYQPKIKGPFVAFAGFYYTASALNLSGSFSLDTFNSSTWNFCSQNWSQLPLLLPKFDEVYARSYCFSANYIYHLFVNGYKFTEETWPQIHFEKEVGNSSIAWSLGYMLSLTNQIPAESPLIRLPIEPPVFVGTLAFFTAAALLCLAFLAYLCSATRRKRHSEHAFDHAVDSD
In short: (§3)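 NTPDase2 membranes come from stably transfected HEK 293 cells; NTPDase3 and NTPDase8 are transiently expressed in COS-7 cells as crude protein extracts. Buffer is 140 mM NaCl, 5 mM KCl, 1 mM MgCl2, 2 mM CaCl2, 10 mM HEPES pH 7.4, with 400 μM ATP, 37 °C, 10 min, stopped at 99 °C. Products are read by capillary electrophoresis (UV 210 nm, UMP internal standard).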

[8] = biological target: T6, Ectonucleoside triphosphate diphosphohydrolase 8 (Homo sapiens) (UniProt Q5MY95); test: Inhibition of human NTPDase 8 expressed in COS7 cells at 1mM; type: cell-based; details: COS-7; in short: as §2
T6 sequence (whole entry): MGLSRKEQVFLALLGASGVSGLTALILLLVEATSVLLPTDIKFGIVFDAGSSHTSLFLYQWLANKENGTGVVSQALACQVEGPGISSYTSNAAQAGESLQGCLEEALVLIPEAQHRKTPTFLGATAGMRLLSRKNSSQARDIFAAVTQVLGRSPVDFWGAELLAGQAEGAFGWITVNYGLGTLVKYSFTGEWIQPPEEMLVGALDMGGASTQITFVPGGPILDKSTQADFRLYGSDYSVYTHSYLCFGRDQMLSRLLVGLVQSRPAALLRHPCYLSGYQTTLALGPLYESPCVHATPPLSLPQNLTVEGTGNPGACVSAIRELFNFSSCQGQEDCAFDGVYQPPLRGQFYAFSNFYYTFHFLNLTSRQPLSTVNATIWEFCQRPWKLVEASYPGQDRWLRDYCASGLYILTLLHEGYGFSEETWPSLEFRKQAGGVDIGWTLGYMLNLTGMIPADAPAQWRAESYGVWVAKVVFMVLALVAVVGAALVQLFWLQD

P2Y purinoceptor 4 [9] = biological target: T2, P2Y purinoceptor 4; test: Antagonist activity at human P2Y4 receptor expressed in human 1321N1 cells assessed as inhibition of UTP-induced intracellular calcium mobilization at 100 uM by FLUOstar plate reader; type: functional, cell-based; in short: as §1
[10] = biological target: P2Y purinoceptor 6 (Rattus norvegicus) (UniProt Q63371); test: Antagonist activity at rat P2Y6 receptor expressed in human 1321N1 cells assessed as inhibition of UDP-induced intracellular calcium mobilization at 100 uM by NOVOstar plate reader; type: functional, cell-based; in short: as §1
[11] = Chemical stability in 0.001 N aqueous sodium hydroxide at pH 11 by LC-MS analysis; type: physicochemical; details: buffer
In short: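 Compound from a 2 mM aqueous stock (20 mM NH4OAc) is diluted 10 μL into 990 μL of 0.001 N NaOH (pH 11). It is incubated 2 or 24 h at 37 °C and analysed by C18 LC–ESI-MS, with detection limit about 0.1 μg/mL.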

[12] = Stability in simulated artificial gastric juice after 24 hrs by LC-MS analysis; type: physicochemical; details: simulated gi fluid
[13] = biological target: T7, Ectonucleoside triphosphate diphosphohydrolase 8 (Homo sapiens, UniProt Q5MY95); test: Inhibition of human NTPDase 8 expressed in COS7 cells; type: cell-based, COS-7; in short: as §3
T7 sequence (Q5MY95 whole entry): T6 sequence (whole entry)

[14] = biological target: T8, Ectonucleoside triphosphate diphosphohydrolase 2 (Homo sapiens, UniProt Q9Y5L3); test: Inhibition of human NTPDase 2 expressed in HEK293 cells assessed as residual activity by capillary electrophoresis; type: cell-based; in short: as §3
T8 sequence (Q9Y5L3 whole entry): T4 sequence (whole entry)

[15] = Inhibition of rat NTPDase 3

Structure (SMILES) | inhibition (P2Y purinoceptor 2 [1]) | inhibition [5] | inhibition [6] | inhibition [7] | inhibition [8] | Activity (P2Y purinoceptor 2 [2]) | Activity [3] | Activity (P2Y purinoceptor 4 [4]) | inhibition (P2Y purinoceptor 4 [9]) | inhibition [10] | Stability [11] | Stability [12] | Ki [13] | IC50 [14] | Ki [15]
CCOP(=O)(Cc1ccc(NC(=O)CCCNC(=O)[C@H]2O[C@@H](n3ccc(=O)[nH]c3=O)[C@H](O)[C@@H]2O)cc1)OCC | 6% |  |  | 48% |  |  |  |  | 7% | -8% | Stable | Stable |  |  | 
CCOP(=O)(Cc1ccc(NC(=O)CCCNC(=O)[C@H]2O[C@@H](n3cnc4c(N)ncnc43)[C@H](O)[C@@H]2O)cc1)OCC | 37% |  |  | 0% |  |  |  |  |  |  |  |  | 255 µM |  | 
CCOP(=O)(CNC(=O)CCCNC(=O)[C@H]1O[C@@H](n2ccc(=O)[nH]c2=O)[C@H](O)[C@@H]1O)OCC |  | 45% |  | 0% | 0% |  |  |  | 21% | -3% |  |  |  | 101 µM | 
CCOP(=O)(CNC(=O)CNC(=O)[C@H]1O[C@@H](n2ccc(=O)[nH]c2=O)[C@H](O)[C@@H]1O)OCC |  |  |  | 0% | 0% | 58% | 12% | 46% | 38% | 17% |  |  |  | 374 µM | 
CCN(CC)c1ncnc2c1ncn2[C@@H]1O[C@H](COP(=O)(O)OP(=O)(O)C(Br)(Br)P(=O)(O)O)[C@@H](O)[C@H]1O |  |  |  |  |  |  |  |  |  |  |  |  | > 100 µM |  | 112 µM
CCOP(=O)(Cc1ccc(NC(=O)CCNC(=O)[C@H]2O[C@@H](n3cnc4c(N)ncnc43)[C@H](O)[C@@H]2O)cc1)OCC | 46% |  |  | 0% | 0% | 16% | -7% | 11% |  | 15% |  |  |  |  | 

Continued, in another order:

inhibition (P2Y purinoceptor 2 [1]) | inhibition [5] | inhibition [6] | inhibition [7] | inhibition [8] | Structure (SMILES) | Activity (P2Y purinoceptor 2 [2]) | Activity [3] | Activity (P2Y purinoceptor 4 [4]) | inhibition (P2Y purinoceptor 4 [9]) | inhibition [10] | Stability [11] | Stability [12] | Ki [13] | IC50 [14] | Ki [15]
61% | 0% | 0% | 25% | 0% | CCOP(=O)(CNC(=O)CNC(=O)[C@H]1O[C@@H](n2cnc3c(N)ncnc32)[C@H](O)[C@@H]1O)OCC | 33% | 6% | -2% |  |  |  |  |  |  | 
 | 0% | 0% | 0% | 0% | CCOP(=O)(Cc1ccc(NC(=O)CNC(=O)[C@H]2O[C@@H](n3cnc4c(N)ncnc43)[C@H](O)[C@@H]2O)cc1)OCC |  |  |  | 7% | 6% |  |  |  |  | 
32% | 0% | 0% | 0% | 0% | CCOP(=O)(CNC(=O)CCCNC(=O)[C@H]1O[C@@H](n2cnc3c(N)ncnc32)[C@H](O)[C@@H]1O)OCC |  |  |  |  |  |  |  |  |  | 
-7% | 0% |  | 22% | 0% | CCOP(=O)(CCNC(=O)CNC(=O)[C@H]1O[C@@H](n2ccc(=O)[nH]c2=O)[C@H](O)[C@@H]1O)OCC |  |  |  | 8% | 9% |  |  |  |  | 
29% | 0% | 0% | 0% | 0% | CCOP(=O)(CNC(=O)CCNC(=O)[C@H]1O[C@@H](n2cnc3c(N)ncnc32)[C@H](O)[C@@H]1O)OCC |  |  |  |  |  |  |  |  |  | 
43% | 0% |  | 0% | 0% | CCOP(=O)(CNC(=O)CCNC(=O)[C@H]1O[C@@H](n2ccc(=O)[nH]c2=O)[C@H](O)[C@@H]1O)OCC | 13% | -16% | 11% | 6% | -3% |  |  |  |  | 
